From ChEMBL document CHEMBL1134361, “C-Isoprenylation of flavonoids enhances binding affinity toward P-glycoprotein and modulation of cancer cell chemoresistance” (J Med Chem, 2001)

Columns and labels:
[1] = Direct binding to PgP recombinant cytosolic domain was measured by percent maximal quenching of the intrinsic fluorescence.; format: ADME; conditions: cytosol
Method in brief: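 Recombinant C-terminal cytosolic NBD2 of Pgp at 0.5 µM in 20 mM potassium phosphate pH 6.8 with 0.5 M NaCl, 20% glycerol and 0.01% heptylcarbamoyl glucopyranoside detergent, 25 °C. Excitation at 295 nm, emission scanned 310–360 nm and integrated, buffer-corrected. Ligand added stepwise up to 20 µM. Inner-filter correction used N-acetyltryptophanamide. Curve fitting gave K_D and percent maximal quenching.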

K562 = test: Relative daunomycin accumulation was determined in PgP-positive leukemic K562/R7 cells with daunomycin at a concentration of 10 uM; format: functional, Homo sapiens
Method in brief: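 K562/R7 human leukemic cells with high Pgp (1 million/mL RPMI 1640) incubated 1 h at 37 °C with 10 µM daunomycin (final), with or without 10 µM modulator. Cells washed three times in ice-cold PBS, kept on ice, intracellular drug fluorescence read by flow cytometry. Fluorescence shift expressed relative to that of 2 µM cyclosporin A reference. Duplicates, at least three experiments.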

[2] = Hydrophobicity index was determined in C18 reverse phase silica gel 20 * 20 cm plates in methanol:water (8:2).; format: ADME
[3] = Partition coefficient (logP); format: physicochemical; conditions: octanol/water
Method in brief: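 Log P estimated by extrapolation from a log P vs R_M calibration curve built with quercetine and platanetine data.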

[4] = Effect of Chrysin Alkylation on the Binding to PgP Cytosolic Domain.; format: ADME
Method in brief: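 Recombinant Pgp C-terminal cytosolic domain NBD2 (0.5 µM) in 20 mM potassium phosphate pH 6.8 with 0.5 M NaCl, 20% glycerol and 0.01% heptylcarbamoyl glucoside, 25 °C. Ligand titrated in aliquots up to 20 µM. Tryptophan fluorescence (ex 295 nm, em 310–360 nm) integrated; inner-filter corrected with N-acetyltryptophanamide. Curve fit gave KD and percent maximal quenching.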

Cc1c(O)cc2oc(-c3ccccc3)cc(=O)c2c1O
Delta Fmax [1]: 46.6%
Relative daunomycin accumulation (K562): 0.2
Hydrophobicity index [2]: 0.512
logP [3]: 5.85
Kd [4]: 3100 nM

CC(C)=CCc1c(O)cc2oc(-c3ccccc3)cc(=O)c2c1O
Delta Fmax [1]: 83.4%
Relative daunomycin accumulation (K562): 0.83
Hydrophobicity index [2]: 0.812
logP [3]: 6.15
Kd [4]: 300 nM

CC(C)c1c(O)cc2oc(-c3ccccc3)cc(=O)c2c1O
Delta Fmax [1]: 39%
Relative daunomycin accumulation (K562): 0.24
Hydrophobicity index [2]: 0.608
logP [3]: 5.95
Kd [4]: 210 nM

O=c1cc(-c2ccccc2)oc2c(Cc3ccccc3)c(O)c(Cc3ccccc3)c(O)c12
Delta Fmax [1]: 40.9%
Relative daunomycin accumulation (K562): 0.39
Hydrophobicity index [2]: 1.06
logP [3]: 6.41
Kd [4]: 36 nM

CC(C)=CCC/C(C)=C\Cc1c(O)cc2oc(-c3ccccc3)cc(=O)c2c1O
Delta Fmax [1]: 48.2%
Relative daunomycin accumulation (K562): 0.81
Hydrophobicity index [2]: 1.288
logP [3]: 6.64
Kd [4]: 45 nM

CC(C)Oc1cc(O)c2c(=O)cc(-c3ccccc3)oc2c1
Delta Fmax [1]: 53.2%
Relative daunomycin accumulation (K562): 0.3
Hydrophobicity index [2]: 0.898
logP [3]: 6.24
Kd [4]: 1320 nM

O=c1cc(-c2ccccc2)oc2cc(OCc3ccccc3)cc(O)c12
Delta Fmax [1]: 29.3%
Relative daunomycin accumulation (K562): 0.27
Hydrophobicity index [2]: 1.076
logP [3]: 6.42
Kd [4]: 68 nM

O=c1cc(-c2ccccc2)oc2cc(O)c(Cc3ccccc3)c(O)c12
Delta Fmax [1]: 72.4%
Relative daunomycin accumulation (K562): 0.09
Hydrophobicity index [2]: 0.754
logP [3]: 6.1
Kd [4]: 340 nM

O=c1cc(-c2ccccc2)oc2c(Cc3ccccc3)c(O)cc(O)c12
Delta Fmax [1]: 99.1%
Relative daunomycin accumulation (K562): 0.25
Hydrophobicity index [2]: 0.754
logP [3]: 6.1
Kd [4]: 990 nM

CC(C)Oc1c(C(C)C)c(O)c2c(=O)cc(-c3ccccc3)oc2c1C(C)C
Delta Fmax [1]: 38.4%
Relative daunomycin accumulation (K562): 0.29
Hydrophobicity index [2]: 1.479
logP [3]: 6.84
Kd [4]: 33 nM

CC(C)=CCC/C(C)=C\Cc1c(O)cc(O)c2c(=O)cc(-c3ccccc3)oc12
Delta Fmax [1]: 67%
Relative daunomycin accumulation (K562): 0.9
Hydrophobicity index [2]: 1.35
logP [3]: 6.71
Kd [4]: 25 nM

CC(C)Oc1cc2oc(-c3ccccc3)cc(=O)c2c(O)c1C(C)C
Delta Fmax [1]: 44.5%
Relative daunomycin accumulation (K562): 0.29
Hydrophobicity index [2]: 1.248
logP [3]: 6.6
Kd [4]: 280 nM

CC(C)=CCc1c(O)cc(O)c2c(=O)cc(-c3ccccc3)oc12
Delta Fmax [1]: 81%
Relative daunomycin accumulation (K562): 1.52
Hydrophobicity index [2]: 0.853
logP [3]: 6.2
Kd [4]: 280 nM

CC(C)=CCc1c(O)c(CC=C(C)C)c2oc(-c3ccccc3)cc(=O)c2c1O
Delta Fmax [1]: 21.5%
Relative daunomycin accumulation (K562): 0.84
Hydrophobicity index [2]: 1.296
logP [3]: 6.56
Kd [4]: 15 nM

COc1cc2oc(-c3ccccc3)cc(=O)c2c(O)c1C
Delta Fmax [1]: 57.3%
Relative daunomycin accumulation (K562): 0.3
Hydrophobicity index [2]: 0.842
logP [3]: 6.18
Kd [4]: 1300 nM

O=c1cc(-c2ccccc2)oc2cc(O)cc(O)c12 [CHRYSIN]
Delta Fmax [1]: 94.6%
Relative daunomycin accumulation (K562): 0.2
Hydrophobicity index [2]: 0.358
logP [3]: 5.7
Kd [4]: 13100 nM

COc1cc(O)c2c(=O)cc(-c3ccccc3)oc2c1 [TECHTOCHRYSIN]
Delta Fmax [1]: 68.1%
Relative daunomycin accumulation (K562): 0.23
Hydrophobicity index [2]: 0.719
logP [3]: 6.06
Kd [4]: 6300 nM
